The values that follow come from paper PMC4535927 (Angewandte Chemie (International ed. in English), 2015).

The target of data set [1] is T1, RET^V804M (Homo sapiens, UniProt P07949, V804M). The settings on record: cited from earlier work.
The target of data set [2] is T1, RET^V804M. The data set can be described thus: Cell-based RET inhibition, RET V804M.
In data set [3] the target is T1, RET^V804M. The data set can be described thus: RET V804M kinase microfluidics separation based assay. The settings on record: read-out: IC50, RET^V804M; [ATP] = 190 μM. The format is biochemical.
The target of data set [4] is T2, VEGFR2 (Homo sapiens, UniProt P35968). The data set can be described thus: VEGFA-induced VEGFR2 phosphorylation in transfected HEK293 cells. Format: cell-based. To be noted: 1.0 nM.
T2 sequence (P35968 20-1356): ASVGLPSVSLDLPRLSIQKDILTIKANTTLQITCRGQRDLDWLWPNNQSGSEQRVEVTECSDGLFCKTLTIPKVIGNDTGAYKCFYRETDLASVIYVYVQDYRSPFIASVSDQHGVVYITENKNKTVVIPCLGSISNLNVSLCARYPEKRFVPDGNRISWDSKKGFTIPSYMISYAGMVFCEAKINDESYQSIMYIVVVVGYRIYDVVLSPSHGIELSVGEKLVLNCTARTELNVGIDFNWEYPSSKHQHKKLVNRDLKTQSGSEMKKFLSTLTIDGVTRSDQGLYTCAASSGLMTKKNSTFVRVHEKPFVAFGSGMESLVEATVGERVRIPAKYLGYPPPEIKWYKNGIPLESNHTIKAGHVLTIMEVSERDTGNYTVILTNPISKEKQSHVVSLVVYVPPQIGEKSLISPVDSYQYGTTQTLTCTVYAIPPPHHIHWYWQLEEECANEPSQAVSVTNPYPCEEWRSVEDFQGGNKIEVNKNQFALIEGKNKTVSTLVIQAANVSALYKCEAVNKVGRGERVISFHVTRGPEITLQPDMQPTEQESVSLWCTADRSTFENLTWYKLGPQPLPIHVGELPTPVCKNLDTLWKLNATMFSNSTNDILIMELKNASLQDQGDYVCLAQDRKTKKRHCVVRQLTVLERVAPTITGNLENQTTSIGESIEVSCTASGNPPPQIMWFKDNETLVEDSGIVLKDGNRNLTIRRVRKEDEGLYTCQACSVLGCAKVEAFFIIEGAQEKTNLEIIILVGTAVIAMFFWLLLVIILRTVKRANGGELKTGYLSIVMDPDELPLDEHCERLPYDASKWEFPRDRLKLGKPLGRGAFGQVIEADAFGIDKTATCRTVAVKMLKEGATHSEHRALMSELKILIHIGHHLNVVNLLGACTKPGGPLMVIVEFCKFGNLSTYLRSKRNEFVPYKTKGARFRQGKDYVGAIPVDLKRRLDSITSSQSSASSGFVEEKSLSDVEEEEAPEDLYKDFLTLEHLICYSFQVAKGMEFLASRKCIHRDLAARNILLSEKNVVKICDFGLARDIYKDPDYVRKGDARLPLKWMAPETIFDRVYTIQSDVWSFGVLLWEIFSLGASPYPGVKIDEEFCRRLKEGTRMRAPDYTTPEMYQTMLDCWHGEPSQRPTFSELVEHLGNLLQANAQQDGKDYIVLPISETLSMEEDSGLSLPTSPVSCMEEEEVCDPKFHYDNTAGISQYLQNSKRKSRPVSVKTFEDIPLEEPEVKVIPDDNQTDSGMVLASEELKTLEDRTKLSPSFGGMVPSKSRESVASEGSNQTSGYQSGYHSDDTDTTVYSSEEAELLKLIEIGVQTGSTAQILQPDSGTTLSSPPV
Data set [5] concerns NIH3T3 HRas^G12V tumors. Nature of the data set: Tumors induced by NIH3T3 HRas G12V cells in nu/nu mice. The format is in vivo. An outline of the steps:
(§1)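 Immunodeficient nu/nu mice were injected with NIH3T3 fibroblasts transformed by RET C634Y or by HRas G12V (Ras control). Before tumors appeared, mice received test compound orally at 1.0, 3.0 or 10.0 mg/kg/day or were left untreated. Tumor formation was scored. Tumor tissue was analysed for RET and VEGFR2 phosphorylation and for MAPK and mTOR signaling.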

The test system of data set [6] is NIH3T3 RET^C634Y tumors. Nature of the data set: Tumors induced by NIH3T3 RET C634Y cells in nu/nu mice. Format: in vivo. An outline of the steps: as §1
In data set [7] the target is T2, VEGFR2. Nature of the data set: VEGFA-induced VEGFR2 phosphorylation in HUVEC cells. The format is cell-based. The settings on record: 1.0 nM, endogenous level.
Data set [8] deals with NIH3T3 RET^C634Y cells. The data set can be described thus: In vitro cell proliferation of NIH3T3 RET C634Y. Format: cell-based. To be noted: read-out: IC50, cell proliferation.
Data set [9] is described as follows: Pharmacokinetic properties. To be noted: in vivo.
The test system of data set [10] is parental NIH3T3 cells. Nature of the data set: Growth of parental NIH3T3 cells. Format: cell-based. To be noted: up to 100.0 nM.
Data set [11] concerns the target RET^C634R (Homo sapiens, UniProt P07949, C634R). The data set can be described thus: Cell-based RET inhibition, oncogenic RET C634R. The settings on record: compared with predecessor compounds 1, 2 and 3a.
Data set [12] deals with RET (Homo sapiens, UniProt P07949). Nature of the data set: RET kinase microfluidics separation based assay. The format is biochemical. To be noted: read-out: IC50, RET; [ATP] = 190 μM; means of at least three experiments. An outline of the steps:
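Recombinant RET activity measured by a microfluidic separation-based kinase assay at [ATP] 190 µM. IC50 values are means of at least three independent experiments.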

The target in data set [13] is RET^V804L (Homo sapiens, UniProt P07949, V804L). Nature of the data set: Cell-based RET inhibition, RET V804L.
Chain of RET^V804L (P07949 29-1114 V804L): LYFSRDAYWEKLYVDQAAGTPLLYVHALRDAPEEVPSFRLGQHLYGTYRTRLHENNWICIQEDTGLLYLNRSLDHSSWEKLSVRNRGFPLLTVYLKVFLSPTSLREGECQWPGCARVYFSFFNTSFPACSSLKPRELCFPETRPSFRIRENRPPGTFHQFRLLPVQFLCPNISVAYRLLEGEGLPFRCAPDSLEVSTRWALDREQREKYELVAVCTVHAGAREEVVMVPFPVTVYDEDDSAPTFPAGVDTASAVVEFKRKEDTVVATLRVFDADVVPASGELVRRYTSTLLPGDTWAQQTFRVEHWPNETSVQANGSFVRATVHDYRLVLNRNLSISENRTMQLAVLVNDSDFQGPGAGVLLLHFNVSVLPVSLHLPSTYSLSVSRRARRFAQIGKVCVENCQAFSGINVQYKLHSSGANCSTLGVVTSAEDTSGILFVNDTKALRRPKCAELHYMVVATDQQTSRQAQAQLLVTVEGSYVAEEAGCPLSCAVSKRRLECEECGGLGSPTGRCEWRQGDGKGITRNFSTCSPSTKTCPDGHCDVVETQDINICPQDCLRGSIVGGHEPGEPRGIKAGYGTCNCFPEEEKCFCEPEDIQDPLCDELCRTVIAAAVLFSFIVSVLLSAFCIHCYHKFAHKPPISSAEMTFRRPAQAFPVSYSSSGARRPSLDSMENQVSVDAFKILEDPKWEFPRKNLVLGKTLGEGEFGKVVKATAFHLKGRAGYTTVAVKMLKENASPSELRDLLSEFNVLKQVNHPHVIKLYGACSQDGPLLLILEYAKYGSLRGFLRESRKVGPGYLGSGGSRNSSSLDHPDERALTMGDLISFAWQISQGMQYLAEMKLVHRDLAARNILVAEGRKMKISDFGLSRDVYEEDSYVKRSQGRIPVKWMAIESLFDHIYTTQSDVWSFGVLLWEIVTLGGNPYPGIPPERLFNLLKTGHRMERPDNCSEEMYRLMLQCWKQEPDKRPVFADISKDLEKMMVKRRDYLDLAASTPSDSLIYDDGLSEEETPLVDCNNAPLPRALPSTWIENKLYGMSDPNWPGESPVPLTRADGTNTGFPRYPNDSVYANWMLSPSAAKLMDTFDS
Data set [14] can be described thus: One-week tolerability in mice. The format is in vivo. To be noted: increased linearly with dose, doses up to 100.0 mg/kg.
For data set [15], the system named is RET oncoproteins. Nature of the data set: Cell-based phosphorylation of all tested RET oncoproteins. The settings on record: 1.0 nM.
In data set [16] the target is RET^C634Y (Homo sapiens, UniProt P07949, C634Y). Nature of the data set: RET C634Y tyrosine phosphorylation in NIH3T3 fibroblasts. Format: cell-based.
Chain of RET^C634Y (P07949 29-1114 C634Y): as the sequence (P07949 29-1114 V804L) above, with C606Y, L776V counted along it
Data set [17] has as its target T2, VEGFR2. Nature of the data set: VEGFR2 kinase microfluidics separation based assay. Format: biochemical. The settings on record: read-out: IC50, VEGFR2; [ATP] = 190 μM.
For data set [18], the target named is RET^M918T (Homo sapiens, UniProt P07949, M918T). Nature of the data set: Cell-based RET inhibition, oncogenic RET M918T.
Chain of RET^M918T (P07949 29-1114 M918T): as the sequence (P07949 29-1114 V804L) above, with L776V, M890T counted along it

“Also recorded” adds a separate entry of the source.

T1 sequence (P07949 29-1114 V804M): as the sequence (P07949 29-1114 V804L) above, with L776M counted along it
Chain of RET^C634R (P07949 29-1114 C634R): as the sequence (P07949 29-1114 V804L) above, with C606R, L776V counted along it
Chain of RET (P07949 29-1114): as the sequence (P07949 29-1114 V804L) above, with L776V counted along it

For `COc1cc2nccc(Oc3ccc(NC(=O)C4(C(=O)Nc5ccc(F)cc5)CC4)cc3)c2cc1OC` [cabozantinib], in [1], the “Response of RET^V804M to the drug” value is “refractory”.

In the case of `Cn1cc(-c2ccc3c(c2)ncn3-c2ccc(CC(=O)Nc3cc(C(C)(C)C)on3)cc2)cn1` [Pz-1], the “Activity against RET^V804M” value in [2] is on record as “highly effective”. Further, the IC50 in data set [3] was < 1 nM; in [8], 0.5 nM; in [12], < 1 nM; in data set [17], < 1 nM. Further, the “VEGFA-induced VEGFR2 phosphorylation” value in data set [4] and in data set [7] was “inhibiting VEGFA-induced VEGFR2 phosphorylation” each time. For the same compound, the “VEGFR2 phosphorylation in tumors” value is reported as “inhibited VEGFR2 phosphorylation” in data set [5] (Ras driven tumors, 1.0 mg/kg) and “inhibited VEGFR2 phosphorylation; also recorded: blocked phosphorylation” in data set [6] (RET driven tumors, 1.0 mg/kg). Besides, the “MAPK signaling in tumors” value in data set [5] (Ras tumors, 10.0 mg/kg) is “no effect”. The “Formation of RET-driven tumors” value in [6] (1.0 mg/kg/day per os) is “completely blocked; also recorded: abrogated formation of tumors”. For the same compound, the “RET phosphorylation in tumor tissue” value in [6] (1.0 mg/kg/day per os) was “blocked phosphorylation”. The “MAPK and mTOR mitogenic signaling cascades in tumors” value in data set [6] (RET-driven tumors) is given as “able to inhibit”. In addition, in [6] (nu/nu mice, PO 1.0, 3.0 or 10.0 mg/kg/day), the “Formation of tumors induced by RET^C634Y” value is “completely prevented formation of tumors”. Further, the Pharmacokinetic properties result in data set [9] is listed as “highly favorable”. Besides, the Growth inhibition entry in data set [10] is on record as “did not exert detectable growth inhibition”. In addition, the “RET inhibitory activity towards oncogenic RET^C634R” value in [11] is “increased RET inhibitory activity”. Moreover, in data set [13], the “Activity against RET^V804L” value was “highly effective”. The “Alanine transaminase (ALT)” value in data set [14] is “remaining within a normal range”. In data set [15], the “Phosphorylation of RET oncoproteins / clinically relevant RET mutants” value is “strongly inhibited”. Moreover, the “RET^C634Y tyrosine phosphorylation” value in [16] is on record as “efficient inhibition”. In addition, the “Activity against RET^M918T” value in [18] is reported as “highly effective”.
